The source made the active and inactive calls. No cut-off for these calls is given here.
Legend:
[1] = target: T1, Protein deacetylase HDAC6 (Homo sapiens, UniProt Q9UBN7); assay: Inhibition of recombinant human full length N-terminal GST-tagged HDAC6 expressed in Sf9 cells using ZMAL (Z-(Ac)Lys-AMC as substrate measured after 90 mins by fluorescence plate reader analysis
T1 sequence (Q9UBN7 whole entry): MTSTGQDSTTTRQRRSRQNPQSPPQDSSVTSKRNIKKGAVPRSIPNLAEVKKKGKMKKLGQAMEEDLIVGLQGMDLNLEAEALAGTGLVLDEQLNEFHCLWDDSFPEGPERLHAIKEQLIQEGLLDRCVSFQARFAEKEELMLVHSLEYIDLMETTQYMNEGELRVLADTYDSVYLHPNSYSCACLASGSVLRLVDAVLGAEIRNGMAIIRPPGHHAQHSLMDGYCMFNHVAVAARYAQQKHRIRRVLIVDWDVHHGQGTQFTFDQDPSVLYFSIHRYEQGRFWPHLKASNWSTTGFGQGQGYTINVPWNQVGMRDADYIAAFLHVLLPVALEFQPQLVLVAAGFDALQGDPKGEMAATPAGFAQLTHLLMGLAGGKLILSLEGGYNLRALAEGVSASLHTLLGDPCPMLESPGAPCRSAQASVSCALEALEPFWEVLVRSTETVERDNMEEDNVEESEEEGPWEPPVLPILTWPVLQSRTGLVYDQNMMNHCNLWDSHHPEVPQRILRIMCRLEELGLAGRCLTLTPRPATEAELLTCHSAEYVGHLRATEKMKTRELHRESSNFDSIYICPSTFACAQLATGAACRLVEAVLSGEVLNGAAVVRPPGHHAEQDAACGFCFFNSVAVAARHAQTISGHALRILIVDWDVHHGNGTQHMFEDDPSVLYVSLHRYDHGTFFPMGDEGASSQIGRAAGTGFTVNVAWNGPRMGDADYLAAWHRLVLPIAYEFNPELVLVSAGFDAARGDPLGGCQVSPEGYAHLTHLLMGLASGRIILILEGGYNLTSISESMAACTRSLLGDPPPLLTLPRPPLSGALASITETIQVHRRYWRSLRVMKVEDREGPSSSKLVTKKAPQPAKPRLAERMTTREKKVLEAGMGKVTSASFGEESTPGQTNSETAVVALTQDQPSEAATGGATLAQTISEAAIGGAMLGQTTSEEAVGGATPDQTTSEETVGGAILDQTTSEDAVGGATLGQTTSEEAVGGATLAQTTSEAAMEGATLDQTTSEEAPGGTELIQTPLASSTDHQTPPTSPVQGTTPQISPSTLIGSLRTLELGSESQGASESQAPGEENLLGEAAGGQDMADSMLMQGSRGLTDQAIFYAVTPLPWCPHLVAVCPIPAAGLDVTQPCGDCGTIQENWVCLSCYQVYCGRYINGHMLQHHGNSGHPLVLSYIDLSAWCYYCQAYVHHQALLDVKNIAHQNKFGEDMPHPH

[2] = target: T2, Histone deacetylase 1 (Homo sapiens, UniProt Q13547); assay: Inhibition of recombinant human full length C-terminal FLAG/His-tagged HDAC1 expressed in Sf9 insect cells using ZMAL (Z-(Ac)Lys-AMC as substrate at 10 uM measured after 90 mins by fluorescence plate reader analysis relative to control
T2 sequence (Q13547 whole entry): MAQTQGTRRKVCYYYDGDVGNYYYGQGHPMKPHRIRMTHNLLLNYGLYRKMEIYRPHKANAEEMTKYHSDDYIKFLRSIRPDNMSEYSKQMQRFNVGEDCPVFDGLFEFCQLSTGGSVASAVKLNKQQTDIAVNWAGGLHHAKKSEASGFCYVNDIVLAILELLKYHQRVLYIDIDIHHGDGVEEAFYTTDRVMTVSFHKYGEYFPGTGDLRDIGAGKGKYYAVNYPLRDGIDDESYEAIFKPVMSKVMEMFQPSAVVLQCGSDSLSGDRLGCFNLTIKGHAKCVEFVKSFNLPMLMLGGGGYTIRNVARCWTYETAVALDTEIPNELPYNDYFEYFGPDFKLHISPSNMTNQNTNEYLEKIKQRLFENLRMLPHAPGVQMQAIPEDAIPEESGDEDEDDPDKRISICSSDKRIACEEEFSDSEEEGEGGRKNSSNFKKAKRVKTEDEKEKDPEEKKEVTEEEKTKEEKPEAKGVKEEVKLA

[3] = target: T2, Histone deacetylase 1; assay: Inhibition of recombinant human full length C-terminal FLAG/His-tagged HDAC1 expressed in Sf9 insect cells using ZMAL (Z-(Ac)Lys-AMC as substrate at 1 uM measured after 90 mins by fluorescence plate reader analysis relative to control
[4] = target: T2, Histone deacetylase 1; assay: Inhibition of recombinant human full length C-terminal FLAG/His-tagged HDAC1 expressed in Sf9 insect cells using ZMAL (Z-(Ac)Lys-AMC as substrate at 50 uM measured after 90 mins by fluorescence plate reader analysis relative to control
[5] = Cytotoxicity against mouse NIH3T3 cells assessed as inhibition of cell growth by neutral red uptake assay
[6] = target: T2, Histone deacetylase 1; assay: Inhibition of recombinant human full length C-terminal FLAG/His-tagged HDAC1 expressed in Sf9 insect cells using ZMAL (Z-(Ac)Lys-AMC as substrate measured after 90 mins by fluorescence plate reader analysis
[7] = target: T3, Histone deacetylase 8 (Homo sapiens) (UniProt Q9BY41); assay: Inhibition of recombinant human HDAC8 using FLUOR DE LYS as substrate preincubated for 15 mins followed by substrate addition at 50 uM measured after 1 hrs by fluorescence plate reader analysis relative to control; details: time 75.0 min
T3 sequence (whole entry): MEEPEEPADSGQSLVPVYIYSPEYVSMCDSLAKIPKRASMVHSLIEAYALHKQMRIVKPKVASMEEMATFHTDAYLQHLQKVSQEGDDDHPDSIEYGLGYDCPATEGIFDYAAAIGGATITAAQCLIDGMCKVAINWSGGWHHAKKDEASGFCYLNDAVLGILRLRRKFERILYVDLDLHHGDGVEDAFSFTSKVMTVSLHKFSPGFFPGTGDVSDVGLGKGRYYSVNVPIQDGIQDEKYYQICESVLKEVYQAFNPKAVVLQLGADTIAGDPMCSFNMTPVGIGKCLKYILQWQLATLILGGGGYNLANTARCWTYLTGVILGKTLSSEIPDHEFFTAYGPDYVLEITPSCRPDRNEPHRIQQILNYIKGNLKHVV
Procedure, shortened: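 Kit recombinant human HDAC8 (0.45 U/reaction) was preincubated 15 min with compound (0.5% DMSO; DMSO-only control). Fluor de Lys substrate was then added at 50 µM final and the reaction ran 1 h at 30 °C. It was quenched with 2 µM TSA in Developer II for a further 1 h at 30 °C, and fluorescence read at ex 370/em 450 nm. IC50 came from nonlinear dose–response fitting.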

[8] = target: T4, Protein deacetylase HDAC6 (Homo sapiens) (UniProt Q9UBN7); assay: Inhibition of recombinant human full length N-terminal GST-tagged HDAC6 expressed in Sf9 cells using ZMAL (Z-(Ac)Lys-AMC as substrate at 1 uM measured after 90 mins by fluorescence plate reader analysis relative to control
T4 sequence (whole entry): T1 sequence (Q9UBN7 whole entry)

[9] = target: T4, Protein deacetylase HDAC6 (Homo sapiens); assay: Inhibition of recombinant human full length N-terminal GST-tagged HDAC6 expressed in Sf9 cells using ZMAL (Z-(Ac)Lys-AMC as substrate at 10 uM measured after 90 mins by fluorescence plate reader analysis relative to control
[10] = target: T4, Protein deacetylase HDAC6 (Homo sapiens); assay: Inhibition of recombinant human full length N-terminal GST-tagged HDAC6 expressed in Sf9 cells using ZMAL (Z-(Ac)Lys-AMC as substrate at 50 uM measured after 90 mins by fluorescence plate reader analysis relative to control
[11] = tested on: U-937; assay: Antiproliferation activity against human U-937 cells assessed as reduction in cell viability at 5 to 50 uM measured after 48 hrs by CCK-8 assay; type: functional, cell-based; details: dose 5-50 µM
Procedure, shortened: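 U937 cells were exposed in triplicate to 1, 5, 10 and 50 µM for 24 and 48 h. CCK-8 (WST-8) reagent was then added, with 3 h further incubation at 37 °C, and absorbance was read at 450 nm to give viability.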

[12] = tested on: HCT-116; assay: Antiproliferation activity against human HCT-116 cells assessed as reduction in cell viability at 5 to 50 uM measured after 48 hrs by MTT assay; type: functional, cell-based; details: dose 5-50 µM
Procedure, shortened: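 HCT116 cells in DMEM with 10% heat-inactivated FBS were seeded at 3×10^4 cells/well and treated in triplicate at 1, 5, 10 and 50 µM for 24 and 48 h. MTT at 0.5 mg/mL was added for 3 h, formazan was dissolved in DMSO, and absorbance was read at 570 nm.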

| Structure (SMILES) | IC50 [1] | inhibition [2] | inhibition [3] | inhibition [4] | IC50 [6] | further results |
| --- | --- | --- | --- | --- | --- | --- |
| O=C(NO)c1ccc(/C=C/C(=O)N2CCC(N3C(=O)[C@H](c4ccccc4)[C@H]3c3ccccc3)CC2)cc1 (racemic) | 0.13 µM | 90.1% | 49.7% | 100% | – | – |
| Cc1cccc(C2CC(=O)N2C2CCN(C(=O)NCc3ccc(C(=O)NO)cc3)CC2)c1 (racemic) | 0.399 µM | – | – | – | 3.1 µM | CC50 [5]: 100 µM |
| O=C(NO)c1ccc(COC(=O)N2CCC(N3CC(c4ccccc4)(c4ccccc4)C3=O)CC2)cc1 | 0.0185 µM | – | – | – | 4.1 µM | CC50 [5]: 80 µM; inhibition [7]: 13% |
| O=C(/C=C/c1ccc(C(=O)N2CCC(N3C(=O)[C@H](c4ccccc4)[C@H]3c3ccccc3)CC2)cc1)NO (racemic) | 0.168 µM | 93.4% | 61% | 97.3% | – | – |
| O=C(NO)c1ccc(CNC(=O)N2CCC(N3C(=O)CC3c3cccc(Cl)c3)CC2)cc1 (racemic) | 0.27 µM | – | – | – | 15.1 µM | – |
| O=C(CCc1ccc(C(=O)N2CCC(N3C(=O)[C@H](c4ccccc4)[C@H]3c3ccccc3)CC2)cc1)NO (racemic) | – | 66.4% | 22.3% | 89.5% | – | inhibition [8]: 35.9%; inhibition [9]: 85.7%; inhibition [10]: 98.4% |
| O=C(CCCCCCC(=O)Nc1ccccc1)NO | – | – | – | – | – | Activity [11]: Active; Activity [12]: Active |
| O=C(NO)c1ccc(CCC(=O)N2CCC(N3C(=O)[C@H](c4ccccc4)[C@H]3c3ccccc3)CC2)cc1 (racemic) | – | 48.7% | 17.2% | 83.6% | – | inhibition [8]: 69.7%; inhibition [9]: 97.1%; inhibition [10]: 102% |
| O=C(Cc1ccc(NC(=O)N2CCC(N3C(=O)[C@H](c4ccccc4)[C@H]3c3ccccc3)CC2)cc1)NO (racemic) | – | 53.3% | 23.6% | 82.7% | – | inhibition [8]: 60.2%; inhibition [9]: 94.2%; inhibition [10]: 103% |
| COc1ccc(Cn2ccc3ccc(C(=O)NO)cc32)cc1 | – | – | – | – | – | Activity [11]: Active; Activity [12]: Active |
| O=C(NO)c1ccc(NC(=O)N2CCC(N3C(=O)[C@H](c4ccccc4)[C@H]3c3ccccc3)CC2)cc1 (racemic) | 0.203 µM | – | – | – | 1.27 µM | – |
| O=C(NO)c1ccc(CC(=O)N2CCC(N3C(=O)[C@H](c4ccccc4)[C@H]3c3ccccc3)CC2)cc1 (racemic) | 0.121 µM | – | – | – | 5.14 µM | CC50 [5]: 48 µM |
